ChEMBL document CHEMBL4130438, “6,7-Seco-ent-Kauranoids Derived from Oridonin as Potential Anticancer Agents” (J Nat Prod, 2017)
pIC50: −log10 of the molar value. The source made the active and inactive calls. No cut-off for these calls is given here.

Legend:
KB 3-1 = assay: Antiproliferative activity against human KB-3-1 cells after 48 hrs by MTT assay; type: functional, cell-based
Mus musculus = assay: Toxicity in ICR mouse xenografted with […] cells assessed as effect on body weight loss at 10 to 20 mg/kg, iv qd administered for 14 consecutive days; type: organism-based; conditions: in vivo
Procedure, shortened: (§1)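 Male ICR mice, five weeks old, implanted s.c. in the right flank with 1 × 10^6 H22 cells. After 7 days, randomised into groups of eight. Given i.v. once daily for 14 days, 10 or 20 mg/kg in 10% DMF/2% poloxamer/88% saline; negative controls received 0.9% saline i.v., positive control 20 mg/kg oridonin. Body weight and tumour volume (L × W²/2) recorded every 2 days. Tumours excised and weighed at sacrifice; inhibition (%) = (1 − treated/control mean tumour weight) × 100.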

H22 = assay: Antitumor activity against […] cells xenografted in ICR mouse assessed as inhibition of tumor volume at 20 mg/kg, iv qd administered for 14 consecutive days measured every 2 days relative to control; type: functional; conditions: 14 days; procedure, shortened: as §1
MCF7 [1] = assay: Cell cycle arrest in human MCF7 cells assessed as accumulation at G1 phase at 2 uM after 48 hrs by propidium iodide staining based flow cytometry (reference value: 70.27%); type: functional
MCF7 [2] = assay: Cell cycle arrest in human MCF7 cells assessed as accumulation at G2/M phase after 48 hrs by propidium iodide staining based flow cytometry; type: functional
MCF7 [3] = assay: Cell cycle arrest in human MCF7 cells assessed as accumulation at S phase at 0.25 uM after 48 hrs by propidium iodide staining based flow cytometry (reference value: 17.01%); type: functional
MCF7 [4] = assay: Antiproliferative activity against human MCF7 cells after 72 hrs by MTT assay; type: functional, cell-based; conditions: MCF7, 72 h
Procedure, shortened: (§2)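 Cells pre-incubated 24 h at 37 °C, 5% CO2 in 96-well plates, then exposed to a range of compound concentrations (DMSO ≤0.25%) for 72 h. Viable cells read by MTT colour at 570 nm. Performed in quadruplicate, repeated three times. IC50 reported as means ± SD, n = 3.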

MCF7 [5] = assay: Inhibition of colony formation in human MCF7 cells up to 600 nM incubated for 24 hrs followed by removal of media measured after 10 days by crystal violet staining based microscopy; type: functional, cell-based
Procedure, shortened: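 300 MCF-7 cells per well plated and incubated overnight, then exposed for 24 h to graded concentrations in DMSO (DMSO-only control). Medium removed and cells grown 10 days. Fixed in methanol 15 min, stained with 0.1% crystal violet 15 min; colonies of >50 cells counted. At least three independent experiments.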

MGC-803 = assay: Antiproliferative activity against human MGC803 cells after 72 hrs by MTT assay; type: functional, cell-based; conditions: MGC-803, 72 h; procedure, shortened: as §2
MCF7 [6] = assay: Induction of apoptosis in human MCF7 cells assessed as viable cells at 0.25 uM after 24 hrs by Annexin-V FITC/propidium iodide staining based flow cytometry (reference value: 97.5%); type: functional; conditions: MCF7, 24 h, read-out: Activity
MCF7 [7] = assay: Induction of apoptosis in human MCF7 cells assessed as viable cells at 1 uM after 24 hrs by Annexin-V FITC/propidium iodide staining based flow cytometry (reference value: 97.5%); type: functional; conditions: MCF7, 24 h, read-out: Activity
MCF7 [8] = assay: Induction of apoptosis in human MCF7 cells assessed as early apoptotic cells at 2 uM after 24 hrs by Annexin-V FITC/propidium iodide staining based flow cytometry (reference value: 1.60%); type: functional
MCF7 [9] = assay: Cell cycle arrest in human MCF7 cells assessed as accumulation at S phase at 2 uM after 48 hrs by propidium iodide staining based flow cytometry (reference value: 17.01%); type: functional
MCF7 [10] = assay: Induction of apoptosis in human MCF7 cells assessed as late apoptotic cells at 1 uM after 24 hrs by Annexin-V FITC/propidium iodide staining based flow cytometry (reference value: 0.290%); type: functional
MCF7 [11] = assay: Cell cycle arrest in human MCF7 cells assessed as accumulation at G1 phase at 1 uM after 48 hrs by propidium iodide staining based flow cytometry (reference value: 70.27%); type: functional
MCF7 [12] = assay: Induction of apoptosis in human MCF7 cells assessed as necrotic cells at 2 uM after 24 hrs by Annexin-V FITC/propidium iodide staining based flow cytometry (reference value: 0.610%); type: functional
MCF7 [13] = assay: Induction of apoptosis in human MCF7 cells assessed as early apoptotic cells at 0.50 uM after 24 hrs by Annexin-V FITC/propidium iodide staining based flow cytometry (reference value: 1.60%); type: functional
MCF7 [14] = assay: Induction of apoptosis in human MCF7 cells assessed as increase in ERK phosphorylation after 48 hrs by Western blot analysis; type: functional, cell-based
MCF7 [15] = assay: Induction of apoptosis in human MCF7 cells assessed as necrotic cells at 1 uM after 24 hrs by Annexin-V FITC/propidium iodide staining based flow cytometry (reference value: 0.610%); type: functional

Compound: C=C1C(=O)[C@@]23C(=O)OC[C@]4(C=CCC(C)(C)[C@H]4C=O)[C@@H]2CC[C@@H]1[C@H]3OC(=O)c1ccc(F)cc1
- Activity (KB 3-1): Active
- Activity (Mus musculus): Non-Toxic
- inhibition in vivo at 20 mg/kg (H22): 52.5%
- Activity (MCF7 [1]): 57.49%
- Activity (MCF7 [2]): Dose-dependent effect
- Activity (MCF7 [3]): 18.3%
- pIC50 (MCF7 [4]): 6.17
- inhibition (MCF7 [5]): Active
- pIC50 (MGC-803): 5.66
- viability at 0.25 µM (MCF7 [6]): 87.2%
- viability at 1 µM (MCF7 [7]): 72%
- Activity (MCF7 [8]): 14%
- Activity (MCF7 [9]): 17.71%
- Activity (MCF7 [10]): 15.9%
- Activity (MCF7 [11]): 63.35%
- Activity (MCF7 [12]): 2.74%
- Activity (MCF7 [13]): 9.75%
- Activity (MCF7 [14]): Dose-dependent effect
- Activity (MCF7 [15]): 1.93%
